# Data as given in article PMC2820722 (Journal of the American Chemical Society, 2010).
# Peptide text beside a SMILES is read from it. * marks the point of attachment. Cbz = O=C(OCc1ccccc1)*
# What was measured:
# [1] = test system: proteasome Ch-L catalytic subunit in yeast cell lysate (defective T-L/Ca-L); assay: Yeast cell lysate assay, double mutant strain; format: biochemical; conditions: MG132 5 μM, peptide 5 9.25 μM, Fig. 1A green
# [2] = test system: proteasome with defective Ch-L subunit in yeast cell lysate; assay: Yeast cell lysate assay, defective Ch-L subunit; format: biochemical; conditions: peptide 9.25 μM; ~1 mg protein/mL lysate; λex 600 nm, λem 700 nm; Fig. 1A brown
# Outline: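 Yeast cells (catalytic Thr→Ala) were harvested in log phase into 50 mM Tris-HCl pH 7.4, 1 mM EDTA, 5 mM MgCl2, drop-frozen in liquid nitrogen, cryolysed by grinding mill, and cleared (14000 rpm, 20 min, 4 °C). Protein was set equal by Bradford. The sensor was added as half the assay volume from a 2× solution, and fluorescence change was followed on a plate reader.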
# [3] = test system: 20S proteasome Ca-L active site; format: biochemical, Saccharomyces cerevisiae; conditions: 30 μM peptide 5; 100 μM Z-LLE-βna; purified 20S proteasome, Buffer A, 30 °C; λex 342 nm, λem 425 nm; Fig. 2B
# [4] = test system: 20S proteasome T-L active site; format: biochemical, Saccharomyces cerevisiae; conditions: 30 μM peptide 5; 100 μM Boc-LRR-amc; purified 20S proteasome, Buffer A, 30 °C; λex 380 nm, λem 460 nm; Fig. 2B
# [5] = Light-driven conversion of caged probe to active probe; format: physicochemical; conditions: 349 nm pulsed UV laser; caged fluorescein derivative as reference (Fig. S-6)
# Outline: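 Uncaging by 349 nm diode-pumped Q-switched UV laser (5 ns pulses, 1 kHz, […] pulse energy) of the sample in a quartz cuvette. Dose was set by the number of pulses delivered and compared against an […] (CMNB)-fluorescein reference standard.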
compound,measurement,setting,value
CC(C)C[C@@H](C=O)NC(=O)[C@H](CC(C)C)NC(=O)[C@H](CC(C)C)NC(=O)OCc1ccccc1 [MG132] (Cbz-Leu-Leu-Leu-aldehyde),Effect of inhibitor on hydrolytic activity towards peptide 5 in lysate,[1],completely abolishes hydrolytic activity
Ac-His-Trp-Ser-Leu-Lys(Fl)-amide [Peptide 5],Fluorescence change of the sensor in lysate with defective Ch-L subunit,[2],barely perceptible fluorescence change
same,Effect of Ch-L substrate on rate of Ca-L substrate processing,[3],reduces the rate
same,Effect of Ch-L substrate on rate of T-L substrate processing,[4],reduces the rate
Ac-His-Trp-Ser-Leu-N(DMNB)-Lys(Fl)-amide [Peptide 10],Quantum yield for the photolytic conversion of 10 to 5,[5],0.08
